Values belong to the molecule of their own block, whether it stands above or below them. Active and inactive are the calls of the source. The calls are words filed in the database; no cut-off is given here.
Legend:
MCF7 [1] = test: Induction of mitochondrial membrane depolarization in human MCF7 cells at 6 uM after 24 hrs by JC-1 staining based flow cytometry (reference value: 11%); format: functional
MCF7 [2] = test: Inhibition of colony formation in human MCF7 cells at 3 to 6 uM incubated for 24 hrs measured till day 7 by crystal violet staining based assay; format: functional, cell-based
In short: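 Cells were treated with a range of concentrations for 24 h. The medium was then replaced with complete medium and cells were grown for 7 days. Colonies were stained with 0.1% crystal violet.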

MCF7 [3] = test: Induction of apoptosis in human MCF7 cells assessed as viable cells at 6 uM after 24 hrs by annexin V-FITC/propidium iodide staining based flow cytometry (reference value: 82.63%); format: functional; settings: MCF7, 24 h, read-out: Activity
In short: (§1)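 MCF-7 cells exposed to 3, 6 or 9 μM and PC-3 cells to 4.8 or 8.8 μM for 24 h, then harvested and dual-stained with Annexin V-FITC/PI and read by flow cytometry. Gates: live AnnexinV⁻/PI⁻, early apoptotic AnnexinV⁺/PI⁻, necrotic AnnexinV⁻/PI⁺.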

[4] = Intrinsic hepatic clearance in liver microsomes (unknown origin) assessed per mg of protein at 5 ug/ml in presence of NADPH by UPLC analysis; format: ADME, Microsome; settings: read-out: CLH (converted)
MCF7 [5] = test: Induction of apoptosis in human MCF7 cells assessed as viable cells at 3 uM after 24 hrs by annexin V-FITC/propidium iodide staining based flow cytometry (reference value: 82.63%); format: functional; settings: MCF7, 24 h, read-out: Activity
In short: (§2)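 Apoptosis by Annexin V-FITC/PI dual staining: MCF-7 cells treated 24 h at 3, 6 and 9 µM, then harvested, stained and acquired by flow cytometry; early apoptotic = AnnexinV+/PI−, live = AnnexinV−/PI−, necrotic = AnnexinV−/PI+.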

MCF7 [6] = test: Cell cycle arrest in human MCF7 cells assessed as increase in cells at S phase after 24 hrs by propidium iodide staining based flow cytometry; format: functional
In short: (§3)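 Cells treated 24 h with test compound, MCF-7 at various concentrations and PC-3 at various concentrations; cells harvested, stained with propidium iodide and acquired by flow cytometry for cell cycle phase distribution.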

MCF7 [7] = test: Induction of mitochondrial membrane depolarization in human MCF7 cells at 3 uM after 24 hrs by JC-1 staining based flow cytometry (reference value: 11%); format: functional
MCF7 [8] = test: Cell cycle arrest in human MCF7 cells assessed as accumulation at G2/M phase at 3 uM after 24 hrs by propidium iodide staining based flow cytometry (reference value: 20.30%); format: functional; in short: as §3
MCF7 [9] = test: Cell cycle arrest in human MCF7 cells assessed as accumulation at S phase at 9 uM after 24 hrs by propidium iodide staining based flow cytometry (reference value: 34.03%); format: functional; in short: as §3
MCF7 [10] = test: Induction of apoptosis in human MCF7 cells assessed as late apoptotic cells at 3 uM after 24 hrs by annexin V-FITC/propidium iodide staining based flow cytometry (reference value: 5.25%); format: functional; in short: as §2
[11] = Elimination rate constant in liver microsomes (unknown origin) at 5 ug/ml measured up to 60 mins by UPLC analysis; format: ADME, Microsome
MCF7 [12] = test: Induction of apoptosis in human MCF7 cells assessed as late apoptotic cells at 6 uM after 24 hrs by annexin V-FITC/propidium iodide staining based flow cytometry (reference value: 5.25%); format: functional; in short: as §2
PC-3 [13] = test: Induction of morphological changes in human PC3 cells at 2.4 to 8.8 uM after 24 hrs by phase contrast microscopy; format: functional, cell-based
In short: (§4)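 Cells were exposed to a range of concentrations for 24 h. Cell number and morphology, including detachment from the surface, were assessed by phase-contrast microscopy at 10X magnification.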

PC-3 [14] = test: Induction of morphological changes in human PC3 cells assessed as cell detachment at >8.8 uM after 24 hrs by phase contrast microscopy; format: functional, cell-based; in short: as §4
PC-3 [15] = test: Cell cycle arrest in human PC3 cells assessed as accumulation at G2/M phase at 8.8 uM after 24 hrs by propidium iodide staining based flow cytometry (reference value: 2.25%); format: functional; in short: as §3
[16] = Elimination rate constant in liver microsomes (unknown origin) at 8 ug/ml measured up to 60 mins by UPLC analysis; format: ADME, Microsome
PC-3 [17] = test: Decrease in Bcl-2 expression in human PC3 cells at 4.8 to 8.8 uM after 24 hrs by Western blot analysis; format: functional, cell-based
In short: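 MCF-7 or PC-3 cells treated with compound for 24 h, harvested; PCNA, Bax and Bcl-2 protein expression checked by Western blotting.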

PC-3 [18] = test: Induction of mitochondrial membrane depolarization in human PC3 cells at 4.8 uM after 24 hrs by JC-1 staining based flow cytometry (reference value: 4.51%); format: functional
PC-3 [19] = test: Induction of apoptosis in human PC3 cells assessed as early apoptotic cells at 8.8 uM after 24 hrs by annexin V-FITC/propidium iodide staining based flow cytometry (reference value: 4.44%); format: functional; in short: as §1
PC-3 [20] = test: Cell cycle arrest in human PC3 cells assessed as accumulation at S phase at 4.8 uM after 24 hrs by propidium iodide staining based flow cytometry (reference value: 25.01%); format: functional; in short: as §3
PC-3 [21] = test: Induction of apoptosis in human PC3 cells assessed as late apoptotic cells at 4.8 uM after 24 hrs by annexin V-FITC/propidium iodide staining based flow cytometry (reference value: 0.80%); format: functional; in short: as §1
PC-3 [22] = test: Induction of apoptosis in human PC3 cells assessed as necrotic cells at 4.8 uM after 24 hrs by annexin V-FITC/propidium iodide staining based flow cytometry (reference value: 2.52%); format: functional; in short: as §1

- CLint scaled at 5 ug/ml [4]: 317 L/h/kg
- k el at 1 h, 5 ug/ml [11]: 0.00147 s⁻¹
Structure (SMILES): O=C1/C(=C/c2ccccc2F)CN(Cc2cn(Cc3ccc(F)cc3)nn2)C/C1=C\c1ccccc1F
- Activity (MCF7 [1]): 85.6%
- inhibition (MCF7 [2]): Active
- viability at 6 µM (MCF7 [3]): 50%
- viability at 3 µM (MCF7 [5]): 52.4%
- Activity (MCF7 [6]): Dose-dependent effect
- Activity (MCF7 [7]): 66.45%
- Activity (MCF7 [8]): 25.7%
- Activity (MCF7 [9]): 62.67%
- Activity (MCF7 [10]): 16.3%
- Activity (MCF7 [12]): 15.2%

- k el at 1 h, 8 ug/ml [16]: 0.000733 s⁻¹
Structure (SMILES): Cc1ccc(/C=C2\CN(Cc3cn(Cc4ccccc4F)nn3)C/C(=C\c3ccc(C)cc3)C2=O)cc1
- Activity (PC-3 [13]): Active
- Activity (PC-3 [14]): Active
- Activity (PC-3 [15]): 8.9%
- Activity (PC-3 [17]): Active
- Activity (PC-3 [18]): 29.85%
- Activity (PC-3 [19]): 17.54%
- Activity (PC-3 [20]): 21.02%
- Activity (PC-3 [21]): 0.81%
- Activity (PC-3 [22]): 0.91%

From ChEMBL document CHEMBL4477254, “Synthesis and biological evaluation of some novel triazole hybrids of curcumin mimics and their selective anticancer activity against breast and prostate cancer cell lines” (Bioorg Med Chem Lett, 2016)
